Experimental data reported in ChEMBL document CHEMBL5058577, “EUbOPEN Chemogenomics Library 2 (Multiplex)” (2022).

Test system: HEK-293T
Assay: Multiplex assay against HEK293T
Format: toxicity, cell-based
Conditions: human
How it was run: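 Live cells were stained at seeding with Hoechst33342, BioTracker Green Microtubule Cytoskeleton Dye, MitoTracker Red and Annexin V Alexa Fluor 680. Following compound addition, they were imaged on a CQ1 microscope at 37°C and 5% CO2 and gated by CellPathfinder machine learning into Hoechst high-intensity objects or normal cells, with normal cells split into healthy, pyknosed or fragmented nuclei and pyknosed cells into mitotic or apoptotic. Tubulin, mitochondrial-mass and membrane-permeability phenotypes are per cents of healthy-nucleus cells.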

[1] = 12 h, 1 µM, compound concentration 1 uM, replicate 1
[2] = 12 h, 1 µM, compound concentration 1 uM, replicate 2
[3] = 12 h, 10 µM, compound concentration 10 uM, replicate 1
[4] = 12 h, 10 µM, compound concentration 10 uM, replicate 2
[5] = 24 h, 1 µM, compound concentration 1 uM, replicate 1
[6] = 24 h, 1 µM, compound concentration 1 uM, replicate 2
[7] = 24 h, 10 µM, compound concentration 10 uM, replicate 1
[8] = 24 h, 10 µM, compound concentration 10 uM, replicate 2
[9] = 48 h, 1 µM, compound concentration 1 uM, replicate 1
[10] = 48 h, 1 µM, compound concentration 1 uM, replicate 2
[11] = 48 h, 10 µM, compound concentration 10 uM, replicate 1
[12] = 48 h, 10 µM, compound concentration 10 uM, replicate 2

CC1(COc2ccc3c(c2)ncn3-c2ccc3cccc(N4CCC(N)CC4)c3n2)COC1 [CRENOLANIB]
Population Apoptotic (%) [1]: 58% | Population Fragmented Nuclei (%) [1]: 14% | Population Healthy Nuclei (%) [1]: 79% | Population Hoechst High Intensity Objects (%) [1]: 3% | Population Membrane Permeable-Phenotype (%) [1]: 2% | Population Mitochondria Different-Phenotype (%) [1]: 23% | Population Mitotic Cells (%) [1]: 41% | Population Normal (%) [1]: 96% | Population Pyknosed Nuclei (%) [1]: 6% | Population Tubulin-Different-Phenotype (%) [1]: 46% | Total Cell Count [1]: 412 | Population Apoptotic (%) [2]: 34% | Population Fragmented Nuclei (%) [2]: 10% | Population Healthy Nuclei (%) [2]: 80% | Population Hoechst High Intensity Objects (%) [2]: 6% | Population Membrane Permeable-Phenotype (%) [2]: 1% | Population Mitochondria Different-Phenotype (%) [2]: 51% | Population Mitotic Cells (%) [2]: 65% | Population Normal (%) [2]: 93% | Population Pyknosed Nuclei (%) [2]: 8% | Population Tubulin-Different-Phenotype (%) [2]: 51% | Total Cell Count [2]: 332 | Population Apoptotic (%) [3]: 69% | Population Fragmented Nuclei (%) [3]: 67% | Population Healthy Nuclei (%) [3]: 13% | Population Hoechst High Intensity Objects (%) [3]: 67% | Population Membrane Permeable-Phenotype (%) [3]: 0% | Population Mitochondria Different-Phenotype (%) [3]: 84% | Population Mitotic Cells (%) [3]: 30% | Population Normal (%) [3]: 32% | Population Pyknosed Nuclei (%) [3]: 18% | Population Tubulin-Different-Phenotype (%) [3]: 68% | Total Cell Count [3]: 423 | Population Apoptotic (%) [4]: 55% | Population Fragmented Nuclei (%) [4]: 64% | Population Healthy Nuclei (%) [4]: 17% | Population Hoechst High Intensity Objects (%) [4]: 69% | Population Mitochondria Different-Phenotype (%) [4]: 90% | Population Mitotic Cells (%) [4]: 45% | Population Normal (%) [4]: 30% | Population Pyknosed Nuclei (%) [4]: 17% | Population Tubulin-Different-Phenotype (%) [4]: 50% | Total Cell Count [4]: 376 | Population Apoptotic (%) [5]: 29% | Population Fragmented Nuclei (%) [5]: 20% | Population Healthy Nuclei (%) [5]: 66% | Population Hoechst High Intensity Objects (%) [5]: 2% | Population Membrane Permeable-Phenotype (%) [5]: 2% | Population Mitochondria Different-Phenotype (%) [5]: 22% | Population Mitotic Cells (%) [5]: 70% | Population Normal (%) [5]: 97% | Population Pyknosed Nuclei (%) [5]: 12% | Population Tubulin-Different-Phenotype (%) [5]: 23% | Total Cell Count [5]: 547 | Population Apoptotic (%) [6]: 45% | Population Fragmented Nuclei (%) [6]: 15% | Population Healthy Nuclei (%) [6]: 73% | Population Hoechst High Intensity Objects (%) [6]: 6% | Population Membrane Permeable-Phenotype (%) [6]: 1% | Population Mitochondria Different-Phenotype (%) [6]: 33% | Population Mitotic Cells (%) [6]: 54% | Population Normal (%) [6]: 93% | Population Pyknosed Nuclei (%) [6]: 11% | Population Tubulin-Different-Phenotype (%) [6]: 35% | Total Cell Count [6]: 415 | Population Apoptotic (%) [7]: 72% | Population Fragmented Nuclei (%) [7]: 60% | Population Healthy Nuclei (%) [7]: 16% | Population Hoechst High Intensity Objects (%) [7]: 56% | Population Membrane Permeable-Phenotype (%) [7]: 0% | Population Mitochondria Different-Phenotype (%) [7]: 89% | Population Mitotic Cells (%) [7]: 27% | Population Normal (%) [7]: 43% | Population Pyknosed Nuclei (%) [7]: 23% | Population Tubulin-Different-Phenotype (%) [7]: 92% | Total Cell Count [7]: 394 | Population Fragmented Nuclei (%) [8]: 69% | Population Healthy Nuclei (%) [8]: 15% | Population Hoechst High Intensity Objects (%) [8]: 63% | Population Mitochondria Different-Phenotype (%) [8]: 94% | Population Normal (%) [8]: 36% | Population Pyknosed Nuclei (%) [8]: 14% | Population Tubulin-Different-Phenotype (%) [8]: 73% | Total Cell Count [8]: 334 | Population Apoptotic (%) [9]: 29% | Population Fragmented Nuclei (%) [9]: 19% | Population Healthy Nuclei (%) [9]: 72% | Population Hoechst High Intensity Objects (%) [9]: 1% | Population Membrane Permeable-Phenotype (%) [9]: 1% | Population Mitochondria Different-Phenotype (%) [9]: 17% | Population Mitotic Cells (%) [9]: 70% | Population Normal (%) [9]: 98% | Population Pyknosed Nuclei (%) [9]: 7% | Population Tubulin-Different-Phenotype (%) [9]: 10% | Total Cell Count [9]: 844 | Population Apoptotic (%) [10]: 47% | Population Fragmented Nuclei (%) [10]: 23% | Population Healthy Nuclei (%) [10]: 70% | Population Mitochondria Different-Phenotype (%) [10]: 21% | Population Mitotic Cells (%) [10]: 52% | Population Pyknosed Nuclei (%) [10]: 6% | Population Tubulin-Different-Phenotype (%) [10]: 14% | Total Cell Count [10]: 639 | Population Apoptotic (%) [11]: 86% | Population Fragmented Nuclei (%) [11]: 51% | Population Healthy Nuclei (%) [11]: 17% | Population Hoechst High Intensity Objects (%) [11]: 41% | Population Membrane Permeable-Phenotype (%) [11]: 0% | Population Mitochondria Different-Phenotype (%) [11]: 97% | Population Mitotic Cells (%) [11]: 13% | Population Normal (%) [11]: 59% | Population Pyknosed Nuclei (%) [11]: 30% | Population Tubulin-Different-Phenotype (%) [11]: 95% | Total Cell Count [11]: 400 | Population Apoptotic (%) [12]: 84% | Population Fragmented Nuclei (%) [12]: 47% | Population Healthy Nuclei (%) [12]: 22% | Population Hoechst High Intensity Objects (%) [12]: 49% | Population Mitochondria Different-Phenotype (%) [12]: 96% | Population Mitotic Cells (%) [12]: 15% | Population Normal (%) [12]: 50% | Population Tubulin-Different-Phenotype (%) [12]: 96% | Total Cell Count [12]: 298
